ChEMBL document CHEMBL1800016, “Novel thiazolidinedione derivatives with anti-obesity effects: dual action as PTP1B inhibitors and PPAR-γ activators” (Bioorg Med Chem Lett, 2010)
Activity calls are given as the source filed them. No cut-off for these calls is given here.

How the values were obtained:
[1] = target: T1, Tyrosine-protein phosphatase non-receptor type 2 (Homo sapiens, UniProt P17706); experiment: Inhibition of TC-PTP assessed as p-nitrophenol release from pNPP substrate preincubated for 10 mins
T1 sequence (P17706 whole entry): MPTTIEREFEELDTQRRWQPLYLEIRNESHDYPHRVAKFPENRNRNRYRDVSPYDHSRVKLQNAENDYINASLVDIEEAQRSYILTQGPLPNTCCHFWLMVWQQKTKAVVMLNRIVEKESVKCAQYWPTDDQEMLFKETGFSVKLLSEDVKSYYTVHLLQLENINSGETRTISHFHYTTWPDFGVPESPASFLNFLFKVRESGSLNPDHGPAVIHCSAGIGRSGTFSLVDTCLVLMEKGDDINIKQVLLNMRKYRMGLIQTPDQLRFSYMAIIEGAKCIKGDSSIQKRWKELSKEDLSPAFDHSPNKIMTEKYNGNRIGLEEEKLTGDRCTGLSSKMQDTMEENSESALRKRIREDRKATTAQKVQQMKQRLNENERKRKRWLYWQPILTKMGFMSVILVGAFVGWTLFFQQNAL
Method in brief: (§1)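 IC50 values against the PTP panel, with enzymes prepared as described in the supplementary material. Values are means ± SD of two or more experiments.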

[2] = Selectivity ratio of IC50 for membrane proximal catalytic domain of LAR-D1 to IC50 for PTP1B
[3] = system: Mus musculus; experiment: Toxicity in high fat diet-fed diabetic C57BL/6J Jms Slc mouse model assessed as change in weight of lung at 2.6 mg/day administered with food for 4 weeks; format: organism-based; details: in vivo, po, 672 h
Method in brief: (§2)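 At the end of the 4 wk in-feed dosing (about 2.6 mg/day/mouse in HFD), liver, kidney and lung weights were compared across the lean LFD, HFD control and treated groups.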

[4] = system: Mus musculus; experiment: Antiobesity activity in high fat diet-fed diabetic C57BL/6J Jms Slc mouse model assessed as decrease in serum triglyceride level at 2.6 mg/day administered with food for 4 weeks; format: functional
Method in brief: (§3)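 DIO mice were fed HFD for 8 wk, then HFD containing 0.1% w/w compound (about 2.6 mg/day/mouse) for 4 wk. At the end of feeding, mice were deprived of food overnight. Serum total cholesterol, triglyceride and NEFA were then measured. Values are mean ± SEM.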

[5] = system: Mus musculus; experiment: Antiobesity activity in high fat diet-fed diabetic C57BL/6J Jms Slc mouse model assessed as decrease in total cholesterol level in serum at 2.6 mg/day administered with food for 4 weeks; format: functional; method in brief: as §3
[6] = system: Mus musculus; experiment: Antiobesity activity in high fat diet-fed diabetic C57BL/6J Jms Slc mouse model assessed as reduction in body weight at 2.6 mg/day administered with food for 4 weeks; format: functional
Method in brief: (§4)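 DIO male C57BL/6J Jms Slc mice were fed a 45%-fat HFD for 8 wk, then HFD with 0.1% w/w compound in feed (about 2.6 mg/day/mouse) for 4 wk. A 10%-fat LFD lean group ran throughout. Measures were weight gain, feed efficiency (weight gain/kcal ×100), and epididymal and retroperitoneal fat pad weights. n = 8/group; mean ± SEM; one-way ANOVA.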

[7] = system: Mus musculus; experiment: Antidiabetic activity in high fat diet-fed diabetic C57BL/6J Jms Slc mouse model assessed as normalization of fasting blood glucose level at 2.6 mg/day administered with food for 4 weeks measured 60 mins after last dose by glucose tolerance test in presence of glucose; format: functional, organism-based
Method in brief: (§5)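 Mice were male C57BL/6J Jms Slc, 5 wk old after 1 wk acclimatization. They were fed a 45%-fat HFD for 8 wk, then HFD with compound mixed in (1.0 g/kg diet, about 2.6 mg/day/mouse, 78 mg/day/kg) for 4 wk. Each mouse was fasted 6 h from the start of the light cycle and fasting glucose was measured. Glucose 1.0 g/kg was then given i.p., with readings at 60 and 90 min.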

[8] = Selectivity ratio of IC50 for TC-PTP to IC50 for PTP1B
[9] = target: T2, Tyrosine-protein phosphatase 1 (Saccharomyces cerevisiae S288c, UniProt P25044); experiment: Inhibition of yeast PTP1 expressed in Escherichia coli assessed as p-nitrophenol release from pNPP substrate preincubated for 10 mins; method in brief: as §1
T2 sequence (P25044 whole entry): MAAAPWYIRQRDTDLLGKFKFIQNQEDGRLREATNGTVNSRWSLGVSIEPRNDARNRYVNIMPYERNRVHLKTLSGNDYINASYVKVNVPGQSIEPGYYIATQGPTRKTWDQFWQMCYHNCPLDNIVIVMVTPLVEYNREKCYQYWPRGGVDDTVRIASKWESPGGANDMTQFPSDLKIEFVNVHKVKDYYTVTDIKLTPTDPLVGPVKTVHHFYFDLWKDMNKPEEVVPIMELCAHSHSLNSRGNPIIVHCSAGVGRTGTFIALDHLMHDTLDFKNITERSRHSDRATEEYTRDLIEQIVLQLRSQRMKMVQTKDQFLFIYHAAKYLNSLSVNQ

[10] = system: Mus musculus; experiment: Antiobesity activity in high fat diet-fed diabetic C57BL/6J Jms Slc mouse model assessed as decrease in retroperitoneal fat at 2.6 mg/day administered with food for 4 weeks; format: functional; method in brief: as §4
[11] = system: Mus musculus; experiment: Toxicity in high fat diet-fed diabetic C57BL/6J Jms Slc mouse model assessed as change in weight of liver at 2.6 mg/day administered with food for 4 weeks; format: organism-based; details: in vivo, po, 672 h; method in brief: as §2
[12] = system: Mus musculus; experiment: Antidiabetic activity in high fat diet-fed diabetic C57BL/6J Jms Slc mouse model assessed as normalization of blood glucose level at 2.6 mg/day administered with food for 4 weeks measured 60 mins after last dose by glucose tolerance test; format: functional, organism-based; method in brief: as §5
[13] = target: T3, Tyrosine-protein phosphatase non-receptor type 1 (Homo sapiens) (UniProt P18031); experiment: Mixed type inhibition of PTP1B expressed in Escherichia coli
T3 sequence (whole entry): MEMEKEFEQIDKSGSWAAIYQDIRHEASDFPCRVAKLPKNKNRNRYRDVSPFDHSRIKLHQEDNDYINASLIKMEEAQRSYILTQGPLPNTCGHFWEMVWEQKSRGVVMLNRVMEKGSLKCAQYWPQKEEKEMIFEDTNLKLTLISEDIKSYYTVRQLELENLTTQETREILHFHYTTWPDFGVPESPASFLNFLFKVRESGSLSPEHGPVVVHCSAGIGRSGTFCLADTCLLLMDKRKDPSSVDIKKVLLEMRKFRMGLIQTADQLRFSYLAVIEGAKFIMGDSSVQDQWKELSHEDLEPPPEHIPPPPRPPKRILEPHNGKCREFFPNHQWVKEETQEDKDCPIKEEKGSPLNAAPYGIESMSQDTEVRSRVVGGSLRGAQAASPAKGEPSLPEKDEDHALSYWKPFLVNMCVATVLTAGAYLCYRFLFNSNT

[14] = system: Mus musculus; experiment: Antidiabetic activity in high fat diet-fed diabetic C57BL/6J Jms Slc mouse model assessed as normalization of fasting blood glucose level measured after 6 hrs of fasting at 2.6 mg/day administered with food for 4 weeks measured 90 mins after last dose by glucose tolerance test; format: functional, organism-based; method in brief: as §5

Question: With `Cc1ccc(S(=O)(=O)Oc2cc(OCc3ccc(C(F)(F)F)cc3)c(/C=C3\SC(=O)NC3=O)cc2Br)cc1` as the molecule, how does the IC50 [1] read?
Answer: The IC50 was 19 µM.

Question: And the Ratio IC50 [2]?
Answer: The Ratio IC50 was over 10.

Question: And the Activity [3]?
Answer: The Activity was “Non-toxic”.

Question: What about the Activity [4] of the same molecule?
Answer: Its Activity is 76 mg/dL.

Question: And the Activity [5]?
Answer: The Activity was 124 mg/dL.

Question: And the Activity [6]?
Answer: Its Activity is 2 g.

Question: What about the Activity [7] of the same molecule?
Answer: The Activity was “inactive”.

Question: And the Ratio IC50 [8]?
Answer: The Ratio IC50 was over 10.

Question: What about the IC50 [9] of the same molecule?
Answer: The IC50 was 12 µM.

Question: What about the Activity [10] of the same molecule?
Answer: Its Activity is 0.43 g.

Question: And the Activity [11]?
Answer: The Activity was “Non-toxic”.

Question: What about the Activity [12] of the same molecule?
Answer: The Activity was “Active”.

Question: And the inhibition [13]?
Answer: The inhibition was “Active”.

Question: And the Activity [14]?
Answer: Its Activity is “inactive”.
